The array DNA melting data of Ke et al. (doi:10.1101/2024.01.08.574731)

Experiments:
[1] = folding enthalpy; higher = less favourable; fluorescence melt of hairpins on a sequencing array, two-state fit; conditions: sodium 0.088 M
Procedure, shortened: (§1)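 On a sequenced MiSeq flow cell, library hairpins with annealed Cy3 and quencher oligos were imaged for Cy3 fluorescence in 2.5 °C steps up to 60 °C, in 50 mM Na-HEPES pH 8.0, 25 mM NaCl. Normalisation used pre-quench Cy3 and control constructs. Bootstrapped two-state fits gave melting temperature and folding enthalpy, combined by inverse variance across four replicates and with fitted temperatures raised by 9.35 °C to match UV melts.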

[2] = melting temperature; fluorescence melt of hairpins on a sequencing array, two-state fit, raised by 9.35 °C to match UV melts; conditions: sodium 0.088 M
Procedure, shortened: as §1

Sequence	folding enthalpy [1] [kcal/mol]	Tm [2] [°C]
GGGTTTCGAAAGAACCCC (((.(((....))).)))	-26.1	51.3
GGGTTTGGAAACAAATCC ((.((((....)))).))	-39.6	47.4
GGGTTTGGAAACAAGCCC (((.(((....))).)))	-32.1	52.7
GGTAACGAAAGTTACC ((((((....))))))	-34.7	64.1
GGTAACGAAAGTTGAACC ((((((....)))..)))	-14.2	30.1
GGTAACGAAAGTTTCACC ((((((....)))..)))	-9.74	28.8
GGTAACGAAAGTTTTACC ((((((....)))..)))	-9.8	29.7
GGTAACGGAAACGTTATC (.(((((....))))).)	-24.5	46.4
GGTAACGGAAACGTTGCC ((.((((....)))).))	-50.5	53.8
GGTAACGGAAACGTTGTC (..((((....))))..)	-16.8	31.6
GGTAAGGCGAAAGCCACC (((..(((....))))))	-15.3	43.7
GGTAAGGGAAACCCTACC ((((.((....)).))))	-24.3	40
GGTAAGGGAAACCTTATC (.(((((....))))).)	-25.6	38.1
GGTAATACGAAAGTAACC (((..(((....))))))	-9.63	22.7
GGTAATCGAAAGATAACC (((.(((....))).)))	-26.3	41.7
GGTAATGGAAACATTGCC ((.((((....)))).))	-29.2	46.7
GGTACAACGAAAGTTACC (((..(((....))))))	-17.3	33.3
GGTACAGGAAACCGTACC (((((.(....).)))))	-33	47.1
GGTACAGGAAACTGTACC (((((((....)))))))	-44.5	59.3
GGTACAGGAAACTGTGTC (..((((....))))..)	-17.6	28.9
GGTACCCGAAAGGGACC (((.(((....))))))	-25.9	54.5
GGTACCGAAAGGTAGACC ((((((....)))..)))	-13.2	41
GGTACCGAAAGGTGAACC ((((((....)))..)))	-15.5	37.1

Sequence	folding enthalpy [1] [kcal/mol]	Tm [2] [°C]
GGTACCGCGAAAGCGACC (((..(((....))))))	-10.2	28.1
GGTACCGGAAACGGTATC (.(((((....))))).)	-23.9	51.6
GGTACGAAAGTACC (((((....)))))	-30.4	65.8
GGTACGACGAAAGTCACC (((..(((....))))))	-13.4	32.9
GGTACGCGAAAGCGAACC (((.(((....))).)))	-24.8	58
GGTACGGGAAACCGTACC (((((((....)))))))	-33.4	67.8
GGTACGGGAAACCGTATC (.(((((....))))).)	-25.7	49.7
GGTACGGGAAACTGTACC (((((.(....).)))))	-34.3	50.9
GGTACTCGAAAGAGAACC (((.(((....))).)))	-30	49.8
GGTACTGGAAACAGTATC (.(((((....))))).)	-21.3	44.4
GGTACTGGAAACGGTATC (.(((.(....).))).)	-13	27.7
GGTAGAGGAAACTCCACC (((.(((....))).)))	-28.2	31.6
GGTAGCGAAAGCTAAACC ((((((....)))..)))	-15	42.8
GGTAGCGAAAGCTACACC ((((((....)))..)))	-9.32	50.5
GGTAGCGAAAGCTCAACC ((((((....)))..)))	-13.7	34.9
GGTAGCGAAAGCTCTACC ((((((....)))..)))	-16.4	38.1
GGTAGCGAAAGCTGACC ((((((....))).)))	-17.2	49.7
GGTAGCGGAAACGTTGCC ((.(.((....)).).))	-25.2	39.3
GGTAGGCGAAAGCCAACC (((.(((....))).)))	-28.1	57.6
GGTAGGCGAAAGCCACC (((.(((....))))))	-16	58.2
GGTAGGGGAAACCCTACC (((((((....)))))))	-44.1	64.6
GGTAGTCCGAAAGGAACC (((..(((....))))))	-12.4	27.1
GGTAGTGGAAACACTGCC ((.((((....)))).))	-38.9	53

Sequence	folding enthalpy [1] [kcal/mol]	Tm [2] [°C]
GGTATAACGAAAGTTACC (((..(((....))))))	-13.7	37.8
GGTATACGAAAGTAGACC (((.(((....))).)))	-50.9	52.1
GGTATAGGAAACCATACC (((((.(....).)))))	-23.1	36.7
GGTATCGAAAGATAACC ((((((....))).)))	-21.5	40.8
GGTATCGAAAGATACACC ((((((....)))..)))	-11.8	42.9
GGTATCGAAAGATACC ((((((....))))))	-43.2	62.1
GGTATCGGAAACGATACC (((((((....)))))))	-48.7	64
GGTATCGGAAACGATGCC ((.((((....)))).))	-37.9	54.6
GGTATCGGAAACGGTACC ((((.((....)).))))	-40.6	51.6
GGTATGACGAAAGTCACC (((..(((....))))))	-11.8	33.6
GGTATGCCGAAAGGCACC (((..(((....))))))	-9.19	34.1
GGTATGCGAAAGCACACC (((.(((....))).)))	-27.7	49.7
GGTATGCGAAAGCAGACC (((.(((....))).)))	-35.3	65.1
GGTATTCGAAAGAACACC (((.(((....))).)))	-29.4	39.3
GGTATTGGAAACGATACC (((((.(....).)))))	-33.4	44.4
GGTCAACGAAAGTTAACC (((.(((....))).)))	-25	39.3
GGTCAAGGAAACTTGGCC ((.((((....)))).))	-38.1	52.8
GGTCACACGAAAGTGACC (((..(((....))))))	-35.5	58.2
GGTCACCGAAAGGTTACC (((.(((....))).)))	-27.2	50.1
GGTCACGAAAGTGCACC ((((((....))).)))	-28.3	52.5
GGTCACGGAAACATGACC (((((.(....).)))))	-28.4	44.4
GGTCAGCGAAAGCTACC (((.(((....))))))	-16.7	47.5
GGTCAGGGAAACCTGGCC ((.((((....)))).))	-42.2	57.5

Sequence	folding enthalpy [1] [kcal/mol]	Tm [2] [°C]
GGTCAGGGAAACCTGGTC (..((((....))))..)	-15.9	35.7
GGTCATCGAAAGATCACC (((.(((....))).)))	-30.2	35.7
GGTCATGGAAACGTGACC (((((.(....).)))))	-52.9	53.6
GGTCCACCGAAAGGTACC (((..(((....))))))	-11.9	29.2
GGTCCACGAAAGTGCACC (((.(((....))).)))	-25.9	44.5
GGTCCAGGAAACTGAACC (((.(((....))).)))	-34.6	40
GGTCCCGAAAGGGGAACC ((((((....)))..)))	-17.2	48.5
GGTCCCGAAAGGGGCACC ((((((....)))..)))	-11.3	50.7
GGTCCCGAAAGGGTTACC ((((((....)))..)))	-15.4	39.6
GGTCCCGGAAACAGGACC (((((.(....).)))))	-28.6	49.7
GGTCCGCCGAAAGGCACC (((..(((....))))))	-8.71	28.3
GGTCCGCGAAAGCGTACC (((.(((....))).)))	-27.2	54.1
GGTCCTCGAAAGAGAACC (((.(((....))).)))	-32.2	46.8
GGTCCTGGAAACAAGACC ((((.((....)).))))	-32.1	36.2
GGTCCTGGAAACAGAACC (((.(((....))).)))	-29.7	38.9
GGTCCTGGAAACAGGATC (.(((((....))))).)	-31.8	51
GGTCGAACGAAAGTTACC (((..(((....))))))	-11.7	26.6
GGTCGACGAAAGTCAACC (((.(((....))).)))	-32.2	49.9
GGTCGACGAAAGTCTACC (((.(((....))).)))	-34.7	49.8
GGTCGAGGAAACTCGGTC (..((((....))))..)	-16.2	38.4
GGTCGCCGAAAGGCCACC (((.(((....))).)))	-15.7	48.1
GGTCGCGAAAGCGCCACC ((((((....)))..)))	-11.2	47.8
